Source: ChEMBL document CHEMBL1128308, “Synthesis and antiinflammatory activity of certain 5,6,7,8-tetrahydroquinolines and related compounds” (J Med Chem, 1995)

Experiments:
[1] = biological target: T1, Polyunsaturated fatty acid 5-lipoxygenase (Rattus norvegicus) (UniProt P12527); test: Inhibition of 5-lipoxygenase pathway in rat polymorphonuclear assay, by ability to inhibit formation of LTB4 AT 10 uM
T1 sequence (whole entry): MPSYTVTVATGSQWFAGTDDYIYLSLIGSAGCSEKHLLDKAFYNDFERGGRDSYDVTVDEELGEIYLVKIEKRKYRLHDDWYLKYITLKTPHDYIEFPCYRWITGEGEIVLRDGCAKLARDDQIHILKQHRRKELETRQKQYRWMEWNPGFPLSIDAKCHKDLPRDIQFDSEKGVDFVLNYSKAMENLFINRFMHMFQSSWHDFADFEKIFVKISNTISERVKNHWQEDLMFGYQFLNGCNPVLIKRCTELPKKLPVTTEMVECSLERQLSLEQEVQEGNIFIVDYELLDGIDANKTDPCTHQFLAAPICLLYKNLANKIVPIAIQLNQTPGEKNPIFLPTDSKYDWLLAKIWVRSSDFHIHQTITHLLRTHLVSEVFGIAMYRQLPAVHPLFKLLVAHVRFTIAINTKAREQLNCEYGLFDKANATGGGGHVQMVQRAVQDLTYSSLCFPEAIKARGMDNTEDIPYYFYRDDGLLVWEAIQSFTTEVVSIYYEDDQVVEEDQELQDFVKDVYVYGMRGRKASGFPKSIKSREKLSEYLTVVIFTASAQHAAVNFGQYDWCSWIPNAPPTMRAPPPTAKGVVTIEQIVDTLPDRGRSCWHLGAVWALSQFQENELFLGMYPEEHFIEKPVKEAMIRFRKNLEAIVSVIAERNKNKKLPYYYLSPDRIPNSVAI

Rattus norvegicus [2] = test: Antiinflammatory activity by rat adjuvant arthritis assay at 30 mg/kg peroral administration (uninjected paw at day 16).; details: route oral
Rattus norvegicus [3] = test: Antiinflammatory activity by rat Carrageenan edema assay at 50 mg/kg peroral administration (3h edema).; type: functional; details: route oral
Method in brief: (§1)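 Groups of six male Sprague-Dawley rats (150-165 g) were dosed po in 0.5% methyl cellulose. One hour later, 0.1 mL of 1% carrageenan was injected subplantar into the right hind paw. Edema was taken as the 3 h paw volume minus the zero-time volume and expressed as percent change versus vehicle; screening dose was 50 mg/kg po.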

[4] = biological target: T1, Polyunsaturated fatty acid 5-lipoxygenase (Rattus norvegicus); test: Inhibition of 5-lipoxygenase pathway in rat polymorphonuclear assay (inhibition of 5-HETE formation)
Method in brief: (§2)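 Rat polymorphonuclear leucocytes at 10^7 cells/mL in HBSS (Mg2+, Ca2+, 10 mM cysteine) were preincubated with compound, added in DMSO, for 10 min at 37 °C with shaking. Radiolabeled eicosanoids (5-HETE for the 5-LO pathway, TXB2 for the CO pathway) were separated by HPLC and detected with an in-line radioactivity detector. Results are given as percent change at 10 µM or 50 µM.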

[5] = biological target: T1, Polyunsaturated fatty acid 5-lipoxygenase (Rattus norvegicus)
[6] = biological target: Cyclooxygenase (Rattus norvegicus) (UniProt P35355+Q63921)
[7] = biological target: T1, Polyunsaturated fatty acid 5-lipoxygenase (Rattus norvegicus); remark: listed apart in the source
[8] = biological target: T1, Polyunsaturated fatty acid 5-lipoxygenase (Rattus norvegicus); test: 5-lipoxygenase Inhibitory activity against rat polymorphonuclear leucocytes using 5-HETE; method in brief: as §2
Rattus norvegicus [9] = test: Anti-inflammatory activity by rat carrageenan edema assay. (3h edema).; type: functional; method in brief: as §1
Rattus norvegicus [10] = species on record: Rattus norvegicus; test: Anti-inflammatory activity by rat adjuvant Arthritis assay..
[11] = biological target: T1, Polyunsaturated fatty acid 5-lipoxygenase (Rattus norvegicus); test: Inhibition of 5-lipoxygenase pathway was evaluated in rat polymorphonuclear assay by compound (50 uM) ability to inhibit formation of 5-HETE; method in brief: as §2
Rattus norvegicus [12] = species on record: Rattus norvegicus; test: Anti-inflammatory activity by rat acute gastric irritation assay, activity is expressed as Ulcerogenic dose (UD50).; type: functional, Stomach
Method in brief: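 Male Sprague-Dawley rats (190-220 g) were fasted for 18 h, then given compound in 0.5% Tween 80 by gastric intubation at 1 mL/100 g, with groups of 8 scored blind. At 4 h, gastric irritation was scored 0-3: 0 none, 1 redness, 2 ≤5 lesions, 3 >5 lesions. The ulcerogenic dose is the dose at which 50% of rats had at least one lesion.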

[13] = biological target: T1, Polyunsaturated fatty acid 5-lipoxygenase (Rattus norvegicus); remark: listed apart in the source

Row | Compound | Change [1] [%] | Change [4] [%] | Change (Rattus norvegicus [2]) [%] | Change (Rattus norvegicus [3]) [%] | further results
1 | Cc1ccc(C(C)(O)c2nc3c(cc2C)CCCCC3)cc1 (stereo unspecified) | -13 | -14 | -4 | 2.5 | –
2 | Cc1ccc(C(O)Cc2ccc3c(n2)CCCCC3)cc1 (stereo unspecified) | -29 | -14 | 28 | -41 | –
3 | CC(c1cc2ccccc2s1)N(O)C(N)=O (stereo unspecified) | – | – | – | – | IC50 [5]: 0.3 µM; IC50 [6]: 16 µM; IC50 [7]: 0.4 µM
4 | Cc1ccnc2c1CCC/C2=C\c1ccncc1 | -4 | – | 3 | -15 | Change [8]: 9%
5 | Cc1ccc([C@@H](O)[C@@H]2CCCCc3cccnc32)cc1 | -37 | -37 | -42 | -33 | –
6 | Cc1ccc(S(=O)(=O)NC2CCCc3cc(C)cnc32)cc1 (stereo unspecified) | 2 | – | 77 | -33 | Change [8]: -16%
7 | COc1ccc2cc([C@H](C)C(=O)O)ccc2c1 | – | – | – | – | IC50 [5]: > 100 µM; IC50 [6]: 0.1 µM; IC50 [7]: > 100 µM
8 | Cc1cnc2c(c1)CCCC2[S+]([O-])c1ccccc1 (stereo unspecified) | 13 | 50 | 13 | -25 | –
9 | NC1=NN(c2cccc(C(F)(F)F)c2)CC1 [BW-755C] | – | – | – | – | ED50 (Rattus norvegicus [9]): 72 mg/kg; ED50 (Rattus norvegicus [10]): 38 mg/kg; IC50 [5]: 10 µM; IC50 [7]: 11 µM
10 | COc1cc(/C=C2\CCCc3c(C)ccnc32)ccc1OC(C)=O | – | – | 23 | -45 | Change [11]: -100%
11 | Cc1cnc2c(c1)CCCC2Sc1ccccc1 (stereo unspecified) | -39 | – | -27 | -21 | Change [8]: -50%
12 | Cc1ccc(/C=C2\CCCc3cc(C)cnc32)cc1 | – | – | 17 | -47 | Change [11]: -28%
13 | Cc1ccc(/C=C2\c3ncc(C)cc3CCC2(C)C)cc1 | 86 | – | 8 | -48 | Change [8]: 97%
14 | C/C(=C1/CCCc2c(C)ccnc21)c1ccc(C)cc1 | -18 | – | 0 | -15 | Change [8]: 1%
15 | Cc1ccnc2c1CCC/C2=C/c1ccnc2ccccc12 | -23 | – | -38 | -36 | Change [8]: -5%
16 | Cc1ccc(C(=O)C2CCCc3c(C)ccnc32)cc1C (stereo unspecified) | -53 | – | -28 | -25 | Change [8]: -50%
17 | Cc1ccnc2c1CCC/C2=C/c1ccncc1 | -25 | – | -49 | -17 | Change [8]: -17%
18 | Cc1cnc2c(c1)CCCC2S(=O)(=O)c1ccccc1 (stereo unspecified) | 6 | 0 | -2 | -22 | –
19 | Cc1ccc([C@@H](O)[C@@H]2CCCc3cc(C)cnc32)cc1 | -11 | -27 | -3 | -15 | –
20 | Cc1ccc([C@@H](O)[C@H]2c3ncc(C)cc3CCC2(C)C)cc1 | 8 | 27 | -39 | -19 | –
21 | Cc1ccc(C(=O)C2CCCc3c(C)ccnc32)cc1 (stereo unspecified) | -34 | – | 19 | -12 | Change [8]: -41%
22 | COc1cc(/C=C2\CCCc3cc4ccccc4nc32)ccc1OC(C)=O | – | – | 14 | -39 | Change [11]: -100%
23 | Cc1ccc([C@H](O)[C@@H]2CCCCc3cccnc32)cc1 | -37 | -31 | -32 | -26 | –
24 | COc1cc(/C=C2\CCCc3cc(C)cnc32)ccc1O | – | – | -1 | -36 | –
25 | C/C(=C1\CCCc2c(C)ccnc21)c1ccc(C)cc1 | -22 | – | -14 | -15 | Change [8]: 7%
26 | CC(C)Cc1ccc(C(C)C(=O)O)cc1 (stereo unspecified) [IBUPROFEN] | – | – | – | – | UD50 (Rattus norvegicus [12]): 42 mg/kg; IC50 [13]: > 50 µM; ED50 (Rattus norvegicus [10]): 95 mg/kg; IC50 [7]: > 50 µM
27 | Cc1cccc(C(=O)C2CCCc3cccnc32)c1 (stereo unspecified) | -11 | – | -16 | -6 | Change [8]: 23%
28 | Cc1ccc([C@H](O)[C@@H]2CCCc3cc(C)cnc32)cc1 | -48 | -49 | 49 | -33 | –

Further lines, with some results ahead:

Row | Change [1] [%] | Change [4] [%] | Compound | Change (Rattus norvegicus [2]) [%] | Change (Rattus norvegicus [3]) [%] | further results
29 | -23 | -44 | Cc1ccc(C(O)c2nc3c(cc2C)CCCC3)cc1 (stereo unspecified) | -34 | -12.5 | –
30 | -51 | -42 | Cc1cc2c(nc1C(O)c1cccc(Cl)c1)CCCCC2 (stereo unspecified) | 30 | -28 | –
31 | 40 | 5 | Cc1cc2c(nc1C(O)c1ccc(C(F)(F)F)cc1)CCCCC2 (stereo unspecified) | -18 | -24 | –
32 | -43 | -45 | Cc1ccc(C(O)c2nc3c(cc2C)CCC3)cc1 (stereo unspecified) | -2 | -3.5 | –
33 | -29 | -23 | Cc1ccc(C(N)c2nc3c(cc2C)CCCCC3)cc1 (stereo unspecified) | -3 | -10 | –
34 | -52 | -49 | Cc1ccc(C(=O)c2nc3c(cc2C)CCCCC3)cc1 | -26 | -59 | –
35 | -57 | -37 | Cc1ccc(Cc2nc3c(cc2C)CCCCC3)cc1 | – | -26 | –
36 | 9 | -5 | Cc1cc2c(nc1C(O)c1cccnc1)CCCCC2 (stereo unspecified) | 18 | -14 | –
37 | -25 | -28 | Cc1ccc(C(O)c2ccc3c(n2)CCCCC3)cc1 (stereo unspecified) | -33 | -26 | –
38 | -4 | -29 | Cc1cc2c(nc1C(O)c1ccccc1)CCCCC2 (stereo unspecified) | -45 | -45 | –
39 | -50 | -34 | COc1cccc(C(O)c2nc3c(cc2C)CCCCC3)c1 (stereo unspecified) | -14 | -28 | –
40 | -12 | -10 | COC(c1ccc(C)cc1)c1nc2c(cc1C)CCCCC2 (stereo unspecified) | -26 | -9.5 | –
41 | 34 | 37 | Cc1cc2c(nc1C(O)c1cccs1)CCCCC2 (stereo unspecified) | -6 | -9.5 | –
